Drawing on ChEMBL document CHEMBL1152787, “Search for MDR modulators: design, syntheses and evaluations of N-substituted acridones for interactions with p-glycoprotein and Mg2+” (Bioorg Med Chem, 2009), this text covers Activity and logP for ten compounds.

Molecules are shown by their SMILES.

Data set [1] has as its target T1, ATP-dependent translocase ABCB1 (Homo sapiens, UniProt P08183). Description: Inhibition of P-gp ATPase activity in […] DC-3F/ADX cells assessed as increase in basal activity measured by NADH level at 0.05 uM by spectrophotometric method. As to conditions: Chinese hamster. Also on record: scale not given: the % may be the effect or the level left. The class given is cell-based. The procedure, abridged: (§1)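 P-gp basal MgATP hydrolysis in vesicle suspension, monitored continuously by spectrophotometry. ADP formation is coupled through phosphoenolpyruvate→pyruvate→lactate with NADH→NAD+ conversion, read as NADH absorbance at 340 nm in a 96-well plate. Compound stocks of 0.5, 5 and 50 µM give final well concentrations of 0.05, 0.5 and 5 µM. Run in triplicate.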

Data set [2] concerns the target T1, ATP-dependent translocase ABCB1. Kind of data set: Inhibition of P-gp ATPase activity in […] DC-3F/ADX cells assessed as increase in basal activity measured by NADH level at 0.5 uM by spectrophotometric method. Also on record: scale not given: the % may be the effect or the level left. The note with it: Chinese hamster. The class given is cell-based. Put shortly: as §1

The target is the same in data set [3]. Description: Inhibition of P-gp ATPase activity in […] DC-3F/ADX cells assessed as increase in basal activity measured by NADH level at 5 uM by spectrophotometric method. The class given is cell-based. Also on record: scale not given: the % may be the effect or the level left. The note with it: Chinese hamster. Put shortly: as §1
Data set [4] in a line: Lipophilicity, log P of the compound. The note with it: octanol/water. The class given is physicochemical.

T1 sequence (P08183 whole entry): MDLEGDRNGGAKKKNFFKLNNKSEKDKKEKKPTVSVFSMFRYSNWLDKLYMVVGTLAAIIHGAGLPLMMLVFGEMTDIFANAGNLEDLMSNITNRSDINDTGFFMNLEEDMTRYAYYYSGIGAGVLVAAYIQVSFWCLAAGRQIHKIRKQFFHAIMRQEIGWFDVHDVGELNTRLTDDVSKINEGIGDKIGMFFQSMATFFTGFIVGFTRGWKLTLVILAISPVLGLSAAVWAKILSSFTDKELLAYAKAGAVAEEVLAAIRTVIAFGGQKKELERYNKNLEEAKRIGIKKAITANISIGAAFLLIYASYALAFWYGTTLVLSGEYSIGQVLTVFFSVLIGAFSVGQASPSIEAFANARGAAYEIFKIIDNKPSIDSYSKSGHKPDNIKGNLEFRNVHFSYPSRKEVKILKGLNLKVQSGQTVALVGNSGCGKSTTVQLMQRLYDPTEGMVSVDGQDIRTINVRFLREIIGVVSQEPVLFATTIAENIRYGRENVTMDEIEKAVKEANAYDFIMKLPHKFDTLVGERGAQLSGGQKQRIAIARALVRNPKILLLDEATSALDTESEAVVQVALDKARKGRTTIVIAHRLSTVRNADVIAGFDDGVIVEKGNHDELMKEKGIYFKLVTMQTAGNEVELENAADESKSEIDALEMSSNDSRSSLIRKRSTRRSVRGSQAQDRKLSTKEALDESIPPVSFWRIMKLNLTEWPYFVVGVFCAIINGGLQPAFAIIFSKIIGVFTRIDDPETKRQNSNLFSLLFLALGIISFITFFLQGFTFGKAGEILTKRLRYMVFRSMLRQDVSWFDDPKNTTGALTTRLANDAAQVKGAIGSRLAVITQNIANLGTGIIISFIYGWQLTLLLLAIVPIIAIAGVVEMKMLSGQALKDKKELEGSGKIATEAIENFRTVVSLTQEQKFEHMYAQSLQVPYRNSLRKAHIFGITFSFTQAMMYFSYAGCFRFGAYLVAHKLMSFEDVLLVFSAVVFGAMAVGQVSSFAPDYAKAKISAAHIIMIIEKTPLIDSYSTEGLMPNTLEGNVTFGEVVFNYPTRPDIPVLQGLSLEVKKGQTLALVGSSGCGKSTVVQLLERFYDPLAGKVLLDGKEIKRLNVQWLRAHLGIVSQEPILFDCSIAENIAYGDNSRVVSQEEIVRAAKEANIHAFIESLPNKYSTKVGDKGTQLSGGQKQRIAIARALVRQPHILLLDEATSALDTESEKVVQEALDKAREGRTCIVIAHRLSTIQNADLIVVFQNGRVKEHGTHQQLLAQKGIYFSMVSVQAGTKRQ

A word on the logP: it is the decadic logarithm of the partition coefficient of the neutral form, usually between octanol and water. For `O=c1c2ccccc2n(CC(O)CN2CCCC2)c2ccccc12` (configuration not stated), the Activity in data set [1] is recorded as 31%; in data set [2], 34%; in data set [3] it was 38%. The same compound showed a logP in data set [4] of 1.73.
As to `O=c1c2ccccc2n(CC(O)CN2CCCCC2)c2ccccc12` (configuration not stated), the Activity is reported as 33% in data set [1], 40% in data set [2] and 44% in data set [3]. Further, in data set [4], the lipophilicity (logP) came to 2.14.
Turning to `O=c1c2ccccc2n(CC(O)CN2CCC(N3CCCCC3)CC2)c2ccccc12` (configuration not stated), the Activity in data set [1] worked out at 25%; in data set [2] it was 32%; in data set [3], 31%. Also, the logP in data set [4] was found to be 2.56.
The corresponding values for `CCN(CC)CC(O)Cn1c2ccccc2c(=O)c2ccccc21` (configuration not stated) are 29%, 32%, 36% and 1.98.
As for `CC(C)N(CC(O)Cn1c2ccccc2c(=O)c2ccccc21)C(C)C` (configuration not stated), the values for the Activity in data set [1], in data set [2] and in data set [3] were 18%, 21% and 28%, respectively. Besides, the log partition coefficient (logP) in data set [4] was 2.58.
The like results for `O=c1c2ccccc2n(CC(O)CN2CCOCC2)c2ccccc12` (configuration not stated) were, in that order, 24%, 27%, 30% and 1.08.
For `CC(=O)[C@H]1CC[C@H]2[C@@H]3CCC4=CC(=O)CC[C@]4(C)[C@H]3CC[C@]12C` [PROGESTERONE], the values for the Activity in data set [2] and in data set [3] were 30% and 34%, respectively.
The corresponding values for `CCCNCC(O)COc1ccccc1C(=O)CCc1ccccc1` (configuration not stated) [PROPAFENONE] are 31% and 40%.
The corresponding values for `COc1ccc(CCN(C)CCCC(C#N)(c2ccc(OC)c(OC)c2)C(C)C)cc1OC` (configuration not stated) [VERAPAMIL] are 30% and 33%.
The like results for `CC[C@]1(O)C[C@@H]2CN(CCc3c([nH]c4ccccc34)[C@@](C(=O)OC)(c3cc4c(cc3OC)N(C)[C@H]3[C@@](O)(C(=O)OC)[C@H](OC(C)=O)[C@]5(CC)C=CCN6CC[C@]43[C@@H]65)C2)C1` [VINBLASTINE] were, in that order, 31% and 35%.
